One may read the inhibition as how much of the control response was suppressed. Broadly, the IC50 is the concentration that inhibits the measured activity by half.

The source of these data is ChEMBL document CHEMBL2202977, “Optimization and structure-activity relationships of a series of potent inhibitors of methicillin-resistant Staphylococcus aureus (MRSA) pyruvate kinase as novel antimicrobial agents” (Bioorg Med Chem, 2012).

The target of series [1] is T1, Pyruvate kinase (Staphylococcus aureus (strain MRSA252)) (UniProt Q6GG09).
T1 sequence (whole entry): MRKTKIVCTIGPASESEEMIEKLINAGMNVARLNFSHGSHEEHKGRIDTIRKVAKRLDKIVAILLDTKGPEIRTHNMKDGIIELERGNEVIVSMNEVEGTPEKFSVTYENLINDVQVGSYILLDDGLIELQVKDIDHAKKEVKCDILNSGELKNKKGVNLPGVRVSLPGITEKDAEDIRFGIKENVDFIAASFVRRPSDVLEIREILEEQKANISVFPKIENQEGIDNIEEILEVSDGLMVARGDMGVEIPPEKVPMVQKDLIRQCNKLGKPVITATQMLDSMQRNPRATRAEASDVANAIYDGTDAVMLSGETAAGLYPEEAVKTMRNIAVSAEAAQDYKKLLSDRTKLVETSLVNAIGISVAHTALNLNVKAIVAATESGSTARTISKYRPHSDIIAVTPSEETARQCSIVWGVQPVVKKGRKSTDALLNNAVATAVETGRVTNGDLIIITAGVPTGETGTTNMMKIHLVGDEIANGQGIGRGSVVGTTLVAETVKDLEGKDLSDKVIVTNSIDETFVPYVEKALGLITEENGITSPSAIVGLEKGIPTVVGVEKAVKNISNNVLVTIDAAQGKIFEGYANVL
Put plainly: Inhibition of methicillin-resistant Staphylococcus aureus 252 pyruvate kinase at 0.5 uM by LDH assay. Particulars: Staphylococcus aureus subsp. aureus MRSA252. An outline of the steps:
(§1)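 MRSA pyruvate kinase activity was measured by a previously described procedure. IC50 was calculated from triplicate 15-point titrations, or averaged over n such determinations. Where no IC50 was obtained, the value is % inhibition at the highest concentration tested.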

Series [2] deals with Staphylococcus aureus. Put plainly: Antimicrobial activity against Staphylococcus aureus RN4220 after 24 hrs broth microdilution method. It counts as functional. A digest of the protocol: (§2)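 MIC taken as the minimum concentration giving >98% growth inhibition of the named S. aureus strain (RN4220, ATCC 25923 or ATCC 29213). Values are single determinations or averages of n determinations. Vancomycin was run as control.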
For orientation: Dilution methods test growth across graded concentrations, often in twofold steps.

Series [3] deals with T2, Pyruvate kinase (Staphylococcus aureus (strain MRSA252), UniProt Q6GG09).
T2 sequence (Q6GG09 whole entry): T1 sequence (whole entry)
Put plainly: Inhibition of methicillin-resistant Staphylococcus aureus 252 pyruvate kinase by LDH assay. Set-up: species or system Staphylococcus aureus subsp. aureus MRSA252. An outline of the steps: as §1

Series [4] concerns THP-1. Put plainly: Cytotoxicity against human THP1 cells assessed as cell death at 25 uM after 24 hrs by MTS assay. The format is cell-based. The conditions noted are these: thp-1, 24 h. A digest of the protocol:
(§3)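 THP-1 cells were exposed to test agent at 25 µM and 6.25 µM. Read-out was percentage of dead cells.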
On the technique in general: Tetrazolium dyes change colour on reduction, which living cells bring about.

The target in series [5] is Pyruvate kinase PKM (Homo sapiens) (UniProt P14618). Put plainly: Inhibition of human pyruvate kinase M1 at 10 uM by LDH assay. A digest of the protocol: (§4)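 Selected compounds were tested against mammalian PK isoforms M1, M2, R and L at the highest concentration, 10 µM. Results are given as percent inhibition.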
Series [6] deals with Pyruvate kinase PKLR (Homo sapiens) (UniProt P30613). Put plainly: Inhibition of human pyruvate kinase L at 10 uM by LDH assay. An outline of the steps:
as §4

Series [7] deals with Pyruvate kinase PKM (Homo sapiens) (UniProt P14618). The series can be described thus: Inhibition of human pyruvate kinase M2 at 10 uM by LDH assay. An outline of the steps:
as §4

For series [8], the target named is Pyruvate kinase PKLR (Homo sapiens) (UniProt P30613). The series can be described thus: Inhibition of human pyruvate kinase R at 10 uM by LDH assay. An outline of the steps: as §4
Series [9] addresses T1, Pyruvate kinase (Staphylococcus aureus (strain MRSA252)). The series can be described thus: Inhibition of methicillin-resistant Staphylococcus aureus 252 pyruvate kinase at 10 uM by LDH assay. Particulars: Staphylococcus aureus subsp. aureus MRSA252. An outline of the steps: as §1
The test system of series [10] is THP-1. The series can be described thus: Cytotoxicity against human THP1 cells assessed as cell death at 6.25 uM after 24 hrs by MTS assay. The format is cell-based. Particulars: thp-1, 24 h. A digest of the protocol:
as §3

Series [11] has as its system Staphylococcus aureus. The series can be described thus: Antimicrobial activity against Staphylococcus aureus ATCC 29213 after 24 hrs broth microdilution method. The format is functional. An outline of the steps:
as §2

In brackets after ≈: the same amount, converted by molar mass.

Pyruvate kinase PKLR (Homo sapiens), sequence (P30613 whole entry, looked up): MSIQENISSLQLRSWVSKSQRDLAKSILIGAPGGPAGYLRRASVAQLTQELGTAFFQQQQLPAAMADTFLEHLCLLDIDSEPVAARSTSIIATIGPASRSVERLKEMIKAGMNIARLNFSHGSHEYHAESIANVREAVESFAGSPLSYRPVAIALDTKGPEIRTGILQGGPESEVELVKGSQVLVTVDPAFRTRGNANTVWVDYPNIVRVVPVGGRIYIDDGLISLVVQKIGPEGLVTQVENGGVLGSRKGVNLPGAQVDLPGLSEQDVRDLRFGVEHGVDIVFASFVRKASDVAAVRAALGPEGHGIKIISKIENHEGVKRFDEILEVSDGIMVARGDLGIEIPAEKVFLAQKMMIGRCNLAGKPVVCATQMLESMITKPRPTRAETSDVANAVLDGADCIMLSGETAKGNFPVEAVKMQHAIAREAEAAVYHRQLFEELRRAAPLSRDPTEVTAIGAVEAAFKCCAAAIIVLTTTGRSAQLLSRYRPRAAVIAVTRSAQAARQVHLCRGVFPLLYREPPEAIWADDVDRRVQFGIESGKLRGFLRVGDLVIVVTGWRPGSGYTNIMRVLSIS
Pyruvate kinase PKM (Homo sapiens), sequence (P14618 2-531 limits assumed): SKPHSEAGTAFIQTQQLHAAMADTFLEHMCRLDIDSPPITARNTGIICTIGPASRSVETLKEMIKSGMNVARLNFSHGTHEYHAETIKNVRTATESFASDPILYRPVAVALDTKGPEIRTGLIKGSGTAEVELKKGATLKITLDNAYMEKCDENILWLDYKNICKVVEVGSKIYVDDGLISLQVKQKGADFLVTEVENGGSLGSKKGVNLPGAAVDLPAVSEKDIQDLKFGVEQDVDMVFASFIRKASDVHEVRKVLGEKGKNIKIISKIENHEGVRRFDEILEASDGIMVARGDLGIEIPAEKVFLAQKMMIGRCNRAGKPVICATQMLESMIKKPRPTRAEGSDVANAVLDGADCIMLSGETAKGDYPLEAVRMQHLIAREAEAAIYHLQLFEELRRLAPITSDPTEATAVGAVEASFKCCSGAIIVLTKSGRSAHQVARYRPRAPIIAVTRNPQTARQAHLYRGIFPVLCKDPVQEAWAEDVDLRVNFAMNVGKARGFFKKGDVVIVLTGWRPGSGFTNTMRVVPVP

`CC(=NNC(=O)c1ccc(Br)cc1O)c1cc2ccccc2n1C` (mixture of isomers) gave an inhibition in [1] of 61%. The “MIC>98” value in series [2] was 4.8 µg/mL.
For `C/C(=N\NC(=O)c1cc(Br)ccc1O)c1cc2cccc(F)c2[nH]1` the same measures were 39% and above 156 µg/mL.
The molecule `O=C(NN=C(c1ccccc1)c1cc2ccccc2[nH]1)c1cc(Br)ccc1O` yielded a concentration for half-maximal inhibition (IC50) in series [3] of 0.445 µM. The results for the Activity in series [4] and in series [10] were 83% and 43%, respectively. In addition, the inhibition in [5] amounted to 11.2%; in series [6], 5.6%; in [7], 4.8%; in series [8], 13.4%; in series [9], 97.6%. In addition, the “MIC>98” value in series [2] stood at 1.4 µg/mL (≈ 3.22 µM).
`CC(=NNC(=O)c1cc(Br)ccc1O)c1nc2ccccc2o1` (mixture of isomers): the “MIC>98” value in series [11] was above 150 µg/mL. This molecule also showed an inhibition in series [1] of 26%.
With `Cn1c(/C(=N\NC(=O)c2cc(Br)ccc2O)C(C)(C)C)cc2ccccc21`, the Activity in series [4] is 73%; in series [10], 25%. Further, the “MIC>98” value in series [2] stood at 10.7 µg/mL (≈ 25 µM). Also, the inhibition in series [9] is 0%.
